For assay [1], the system named is Mus musculus. Nature of the assay: Effective dose required to produce analgesic action in mice after peroral administration. In kind it is functional. Conditions: po. Put shortly: (§1)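 Acetic acid writhing test in mice, 10 per group. Drug given sc or po; sc dosing simultaneous with ip 0.7% AcOH. Starting 15 min after AcOH, writhing observed for 5 min at 15-min intervals, four times in all. A mouse writhing more than once within 5 min counted as having no analgesic effect.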

Assay [2] deals with Mus musculus. The assay is described as follows: Percent analgesic activity in mice after subcutaneous administration at dose 10 mg/kg. In kind it is functional. The method, boiled down:
as §1

The test system of assay [3] is Mus musculus. The assay is described as follows: Percent analgesic activity in mice after peroral administration at dose 10 mg/kg. The class given is functional. To be noted: route oral. Put shortly: as §1
For assay [4], the system named is Mus musculus. Nature of the assay: Percent analgesic activity in mice after peroral administration at dose 20 mg/kg. The class given is functional. Conditions: route oral. Put shortly: as §1
The target in assay [5] is Opioid receptor (Rattus norvegicus, UniProt P33533+P34975+P33535). Nature of the assay: Inhibitory activity against opiate receptor in rat using [3H]naloxone as radioligand.
Assay [6] can be described thus: Ratio of ED50 with/without Naloxone (0.2 mg/kg) after simultaneous injection of drug. In kind it is organism-based. The method, boiled down:
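Mouse acetic acid writhing test (ip 0.7% AcOH, 10 mice/group, four 5-min observations at 15-min intervals; more than one writhe in 5 min = no analgesia). ED50 determined with drug alone and with naloxone 0.2 mg/kg injected simultaneously with the drug; value is ratio of ED50 with/without naloxone.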

Assay [7] concerns Mus musculus. The assay is described as follows: Percent analgesic activity in mice after subcutaneous administration; 20-30%. In kind it is functional. Put shortly:
as §1

For the compound `C[C@H]1C2Cc3ccc(SC(=O)C(C)(C)C)cc3[C@]1(C)CCN2C`, the ED50 in assay [1] is 6.4 mg/kg.
In assay [2], `CC(C)=CCN1CC[C@@]2(C)c3cc(SC(=O)c4ccccc4)ccc3C[C@H]1[C@@H]2C` displayed an Analgesic activity of 20%.
Compound `CC(C)=CCN1CC[C@@]2(C)c3cc(SC(=O)C(C)(C)C)ccc3CC1[C@@H]2C` returned an Analgesic activity in assay [3] of 50%.
For `COc1ccc(C(=O)Sc2ccc3c(c2)[C@]2(C)CCN(CC=C(C)C)C(C3)[C@@H]2C)cc1`, the 50% effect level in assay [1] (ED50) was put at a dose of 5.3 mg/kg.
The same measure, in the same setting: with `COc1ccc(C(=O)Sc2ccc3c(c2)[C@]2(C)CCN(CCc4ccccc4)C(C3)[C@@H]2C)cc1` the figure was 5.3 mg/kg.
Consider `C[C@H]1C2Cc3ccc(SC(=O)c4ccccc4)cc3[C@]1(C)CCN2Cc1ccccc1`, for which, in assay [4], the Analgesic activity stood at 30%.
`C[C@H]1C2Cc3ccc(SC(=O)c4ccccc4)cc3[C@]1(C)CCN2CCc1ccccc1` gave an ED50 in assay [1] of 1.7 mg/kg.
The same measure, in the same setting: with `CN1CC[C@]23c4c5ccc(O)c4O[C@H]2[C@@H](O)C=C[C@H]3[C@H]1C5` [MORPHINE] the figure was 0.52 mg/kg; with `C[C@H]1C2Cc3ccc(O)cc3[C@]1(C)CCN2CCc1cccs1`, 0.071 mg/kg.
Still for that read-out and setting: with `C[C@H]1C2Cc3ccc(O)cc3[C@@]1(C)CCN2CCc1ccccc1` the figure was 0.135 mg/kg.
With `C[C@H]1C2Cc3ccc(OC(=O)c4ccccc4)cc3[C@]1(C)CCN2C`, in assay [5], the IC50 was determined as 0.107 µM. Besides, the ED50 in assay [1] is 1.7 mg/kg. Further, the Ratio in assay [6] was 6.4.
`C[C@H]1C2Cc3ccc(SC(=O)c4ccccc4)cc3[C@]1(C)CCN2CCc1cccs1`: the Analgesic activity in assay [4] amounted to 40%.
Consider `COc1ccc(C(=O)Sc2ccc3c(c2)[C@]2(C)CCN(C)C(C3)[C@@H]2C)cc1`, for which the ED50 in assay [1] was 4.8 mg/kg.
The same measure, in the same setting: with `CC(=O)Sc1ccc2c(c1)[C@]1(C)CCN(C)C(C2)[C@@H]1C` the figure was 4.5 mg/kg; with `CC(C)=CCN1CC[C@@]2(C)c3cc(SC(=O)c4ccccc4)ccc3CC1[C@@H]2C`, 4 mg/kg.
In assay [2], `C[C@H]1[C@@H]2Cc3ccc(SC(=O)c4ccccc4)cc3[C@]1(C)CCN2C` had an Analgesic activity of 30%.
In turn, `C[C@H]1[C@H]2Cc3ccc(O)cc3[C@@]1(C)CCN2C` gave an ED50 in assay [1] of 0.27 mg/kg.
For the compound `C[C@H]1C2Cc3ccc(SC(=O)c4ccc(Cl)cc4)cc3[C@]1(C)CCN2CCc1ccccc1`, the Analgesic activity in assay [4] turned out to be 40%.
`CCC(=O)Sc1ccc2c(c1)[C@]1(C)CCN(CCc3ccccc3)C(C2)[C@@H]1C` registered an ED50 in assay [1] of 7 mg/kg.
Still for that read-out and setting: the figure for `C[C@H]1[C@H]2Cc3ccc(SC(=O)c4ccccc4)cc3[C@]1(C)CCN2C` is 1 mg/kg; for `CC(C)=CCN1CC[C@@]2(C)c3cc(SC(=O)c4ccccc4)ccc3C[C@@H]1[C@@H]2C` it is 0.74 mg/kg.
`C[C@H]1C2Cc3ccc(SC(=O)c4ccccc4)cc3[C@]1(C)CCN2C` yielded an IC50 in assay [5] of 1.53 µM. Besides, the ED50 in assay [1] came out at 1.05 mg/kg. In assay [6], the Ratio turned out to be 1.7.
For `CC(C)=CCN1CC[C@@]2(C)c3cc(SC(=O)c4ccc(Cl)cc4)ccc3CC1[C@@H]2C`, the ED50 in assay [1] turned out to be 6 mg/kg.
On the same count and under the same terms, with `CCOC(=O)Sc1ccc2c(c1)[C@]1(C)CCN(CCc3ccccc3)C(C2)[C@@H]1C` the figure was 18.5 mg/kg.
On to `CC(C)=CCN1CC[C@]2(C)c3cc(O)ccc3C[C@H]1[C@H]2C` [(+)-PENTAZOCINE], for which the 50% effect level in assay [1] (ED50) was put at a dose of 1.6 mg/kg. The compound also had an Analgesic activity in assay [2] of 20%.
`C[C@H]1[C@@H]2Cc3ccc(O)cc3[C@]1(C)CCN2C` [METAZOCINE] showed an Analgesic activity in assay [7] of 20%.
For `C[C@H]1C2Cc3ccc(O)cc3[C@]1(C)CCN2C`, the ED50 in assay [1] came out at 0.46 mg/kg.
Still for that read-out and setting: the figure for `C[C@H]1C2Cc3ccc(SC(=O)C(C)(C)C)cc3[C@]1(C)CCN2CCc1ccccc1` is 5.2 mg/kg; for `CC(C)=CCN1CC[C@@]2(C)c3cc(O)ccc3C[C@@H]1[C@@H]2C` it is 0.36 mg/kg; for `CC(C)=CCN1CC[C@@]2(C)c3cc(OC(=O)c4ccccc4)ccc3CC1[C@@H]2C` it is 2.6 mg/kg.
Consider `C[C@H]1C2Cc3ccc(SC(=O)c4ccc(Cl)cc4)cc3[C@]1(C)CCN2C`, for which it took a dose of 2.8 mg/kg to reach the 50% effect level in assay [1] (ED50).
